Reference: ChEMBL document CHEMBL1138431, “Synthesis and cytotoxic activities of 4,5-diarylisoxazoles” (Bioorg Med Chem Lett, 2007)

Columns and labels:
HepG2 [1] = test: Cell cycle arrest in human HepG2 cells assessed as accumulation at G0/G1 phase at 10 nM after 24 hrs relative to control
[2] = Cytotoxicity against human […] cells; format: functional, cell-based
In short: (§1)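 Cells were grown under previously described culture conditions and tested in an MTT colorimetric assay.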

HepG2 [3] = test: Cytotoxicity against human HepG2 cells; format: functional, cell-based
In short: as §1

HepG2 [4] = test: Cell cycle arrest in human HepG2 cells assessed as accumulation at G2/M phase at 10 nM after 24 hrs relative to control
HeLa = test: Cytotoxicity against human HeLa cells; format: functional, cell-based
In short: as §1

HepG2 [5] = test: Cell cycle arrest in human HepG2 cells assessed as accumulation at S phase at 10 nM after 24 hrs relative to control

COc1ccc(/C=C\c2cc(OC)c(OC)c(OC)c2)cc1O [COMBRETASTATIN A4]
Activity (HepG2 [1]): 1.68%
IC50 [2]: 0.01 nM
IC50 (HepG2 [3]): 0.14 nM
Activity (HepG2 [4]): 79.3%
IC50 (HeLa): 2.75 nM
Activity (HepG2 [5]): 19%

COc1ccc(-c2cnoc2-c2cc(OC)c(OC)c(OC)c2)cc1N
Activity (HepG2 [1]): 2.81%
IC50 [2]: 0.135 nM
IC50 (HepG2 [3]): 0.065 nM
Activity (HepG2 [4]): 69.8%
IC50 (HeLa): 0.022 nM
Activity (HepG2 [5]): 27.4%
